Bioassay records: PubChem, The Scripps Research Institute Molecular Screening Center
MC4R barr agon – agonists of human melanocortin 4 receptor (MC4R) beta-arrestin | U2OS MC4R beta-arrestin complementation, luminescence; percent of melanotan II response, DMSO zero | P32245 | 360,000 compounds, 0.98% hits | activation, % at 8.9 µM;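 active = activation above a per-plate cutoff, the mean activation of sample wells on that plate plus 3 SD, cut at about 8% in these data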
TLR4-MyD88 BLA – inhibitors of human TLR4-MyD88 binding. AID 861. HeLa CL3-4 TLR4/MyD88 BLA complementation, FRET ratio. inhibition, % at 8.4 µM. O00206+Q99836. 200,000 compounds, 0.18% hits; in the data active = inhibition above about 25%;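 also: 0% = vehicle and 100% = reference inhibitor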
NOD2-RIPK2 inh – inhibitors of human NOD2-RIPK2 interaction | O43353 | CHO BLA complementation NOD2-RIPK2, CCF4 ratio | inhibition, % at 4.98 µM | 360,000 compounds, 0.38% hits; in the data active = inhibition above about 21%;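 also: 0% = vehicle only and 100% = reference blocker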
MC4R antag cAMP – blocks human MC4R cAMP signaling; AID 540295; MC4R-expressing cells, MTII-stimulated cAMP, LANCE TR-FRET; inhibition, % at 6.5 µM; 360,000 compounds, 0.48% hits; P32245;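 active = inhibition above its plate's cutoff, the mean of tested wells on that plate plus 3 SD, cut at about 29% in these data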;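 also: 0% = Melanotan II alone and 100% = Melanotan II plus saturating MCL0020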
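system = U2OS cells with stable human MC4R expression | also added = Melanotan II challenge after compound preincubation | dosing = one concentration, 6.5 µM nominal | incubation = compound 30 min, challenge 1 h, detection 1 h | measured by = TR-FRET with Eu-cAMP and labeled anti-cAMP, 671 nm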
TLR9-MyD88 block – inhibitors of human TLR9-MyD88 binding | Q9NR96+Q99836 | CHO BLA complementation TLR9-MyD88, CCF4 FRET ratio | inhibition, % at 4.98 µM | 340,000 compounds, 0.21% hits;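 active = inhibition above the mean over all tested compounds plus 3 SD, cut at about 21% in these data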;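 also: 0% = DMSO only wells and 100% = clavulanate BLA inhibitor control wells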
NOD2-RIPK2 conf – confirmation of human NOD2-RIPK2 interaction inhibitors | shares compounds with NOD2-RIPK2 inh | CHO cells, NOD2-RIPK2 BLA complementation, CCF4 FRET | inhibition, % at 4.98 µM | 1,200 compounds, 70% hits | AID 624370;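 active = mean inhibition across replicates above a set limit taken from the earlier primary screen, cut at about 21% in these data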;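 also: 0% = DMSO-only wells and the high end = clavulanate BLA-blocked wells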
BLA counter – hits BLA reporter in NOD2-RIPK2 inhibitor counterscreen; inhibition, % at 4.98 µM; AID 624371; 1,200 compounds, 57% hits; CHO BLA reporter, CCF4 FRET ratio; shares compounds with NOD2-RIPK2 inh;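 active = mean inhibition above the low-control mean inhibition plus three low-control SD, cut at about 11% in these data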;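 also: 0% = DMSO only wells and 100% = clavulanate high control wells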
* = called active by the depositor; / = no result given; + = active, no number. Most compounds without a hit are left out; they make up all but 1.8% or so of the library.

SMILES | MC4R barr agon | TLR4-MyD88 BLA | NOD2-RIPK2 inh | MC4R antag cAMP | TLR9-MyD88 block | NOD2-RIPK2 conf | BLA counter
O=S(=O)(c1cnc(Cl)c(Cl)c1)N1CCc2ccccc21 | 1 | / | -5 | 18 | -4 | / | /
CCN(CC)c1ccc(-c2nn3c(-c4ccccc4OC)nnc3s2)cc1 | 1 | -9 | 23* | -22 | -4 | 14 | -7
O=C(CCl)N(c1ccccc1)c1ccccc1 | 2 | -9 | 6 | 16 | 7 | / | /
O=C(Cn1sc2ccccc2c1=O)Nc1ccc(F)cc1 | -3 | / | 25* | 12 | 11 | 25* | 1
CN(C)c1ccc(C=Cc2nccc3ccccc23)cc1 | / | / | 75* | / | / | 37* | 46*
CCCc1ccc(OCc2nc(-c3ccc(NC(=O)c4cccs4)cc3)no2)cc1 | 1 | 9 | -6 | 1 | 7 | / | /
CCCn1nc(C(=O)Nc2cccc(C(=O)OC)c2)c2ccccc2c1=O | -1 | 7 | 1 | 13 | -1 | / | /
Cc1nc(Nc2ccc(C(=O)O)cc2)nc(Nc2ccc(C(=O)O)cc2)c1[N+](=O)[O-] | -5 | 9 | 0 | 12 | 5 | / | /
COC(=O)c1ccc(N2C(c3cc(OC)cc(OC)c3)=Cc3ccc(-c4ccc(C(N)=O)cc4)cc3C2CC(=O)C2CC2)cc1 (centres undefined) | / | / | 34* | / | / | 36* | 59*
COc1ccccc1N1C(=O)C2C(C(=O)c3ccccc3)=NN(c3ccc(Br)cc3)C2C1=O (centres undefined) | 3 | / | 25* | 0 | / | 81* | 83*
Cc1coc2c(C)c3oc(=O)cc(-c4ccccc4)c3cc12 | 2 | -4 | -1 | 11 | 4 | / | /
O=[N+]([O-])c1ccccc1CNC1CCCc2ccccc21 (centres undefined) | 0 | -11 | 6 | -3 | -10 | / | /
O=C(Nc1ccc(N2CCN(c3ccc(C(F)(F)F)cn3)CC2)nc1)c1cccs1 | 1 | / | -3 | -1 | 9 | / | /
Cn1cnc([N+](=O)[O-])c1S(=O)(=O)Oc1ccc(Cl)cc1 | -1 | / | 21* | -2 | 2 | 47* | -1
C=C(CN(C)C)C(=O)c1ccc(C)cc1C | -4 | / | 33* | 21 | 11 | 94* | 30*
O=[N+]([O-])c1ccc(/C=C/C2=NN(c3ccccc3)C(c3ccco3)C2)o1 (centres undefined) | -3 | 4 | 1 | 0 | 0 | / | /
Cc1cccc(C)c1NC(=O)C(c1ccncc1)n1c(=O)c(-c2cc3ccccc3[nH]2)nc2ccccc21 (centres undefined) | / | / | 47* | / | / | 44* | 63*
CCNC(=O)NC(=O)C(C)N1C(=O)NC(c2ccccc2)(c2ccccc2)C1=O (centres undefined) | -2 | / | + | -3 | -5 | 0 | -2
COc1ccc(Nc2nnc(SCC(=O)N3CC(=O)Nc4ccccc43)s2)cc1 | 2 | 3 | 27* | 7 | -1 | 3 | -8
S=c1[nH]nc(-c2cccnc2)o1 | -1 | 9 | -1 | 13 | -8 | / | /
Cc1ccc(/C(C#N)=C\c2ccc(N3CCOCC3)o2)cc1 | 4 | 12 | 42* | 20 | 15 | 32* | 27*
O=c1cc(-c2ccccc2)nc(SCCOc2ccccc2Cl)[nH]1 | -1 | -2 | 5 | 17 | -12 | / | /
Cc1ccc(C(=O)c2sc3nsc(C)c3c2N)cc1 | 2 | 5 | 24* | -5 | 17 | 23* | 26*
CCOC(=O)[C@]12Cc3c(cc(OC)c(OC)c3OC)[C@H]1N(C1CCCCC1)C(=O)c1cc(OC)ccc12 | / | / | 30* | / | / | 28* | -4
CCN(CC)C(=O)CSc1nc2ncc(Br)cc2[nH]1 | -2 | 1 | 2 | 1 | -18 | / | /
SMILES | MC4R barr agon | TLR4-MyD88 BLA | NOD2-RIPK2 inh | MC4R antag cAMP | TLR9-MyD88 block | NOD2-RIPK2 conf | BLA counter
CCOc1cc(/C=C\[N+](=O)[O-])ccc1OCC(=O)Nc1ccccc1C | 1 | 16 | 89* | -15 | 20 | 97* | 13*
O=C(Nc1ccc2ccccc2c1)C(C1CC1)n1c(=O)c(-c2cc3ccccc3[nH]2)nc2ccccc21 (centres undefined) | / | / | 45* | / | / | 41* | 66*
Cc1ccc(S(=O)(=O)/N=C(/Nc2ccc(F)cc2F)c2ccc(F)cc2)cc1 | -1 | / | 5 | 3 | 13 | / | /
CC(C)(C)OC(=O)[C@H](Cc1ccccc1)NC(=O)c1nc[nH]c1C(=O)N1CCNCC1 | 0 | / | 7 | 3 | -7 | / | /
CCOc1ccc(-c2cc(N)n(S(=O)(=O)c3cccc4nsnc34)n2)cc1 | 0 | / | 22* | 5 | -1 | -5 | -5
CC(C)S(=O)(=O)c1csc(C(=O)Nc2ccc(F)cc2)c1N | 1 | / | -13 | -4 | -6 | / | /
CN(C(=O)CCCN1C(=O)c2ccccc2C1=O)C1CCCCC1 | 2 | / | 2 | 14 | 3 | / | /
O=C(/C=C/c1c(Cl)nc2ccccn12)Nc1ccc(F)cc1 | -5 | -5 | 2 | 2 | 4 | / | /
Cc1ccc(-c2nnc(-c3cccc4ccccc34)o2)cc1 | 0 | / | -20 | 4 | 1 | / | /
COc1ccc(NC(=O)CSc2nc3cccnc3n2C)cc1 | -2 | -14 | 32* | 8 | -4 | 11 | -4
O=C(Nc1ccccc1)c1sc(Cl)nc1-c1ccccc1 | -1 | 5 | 1 | 17 | -14 | / | /
CCCCn1c(N)c(N(CCOC)C(=O)c2ccc(S(=O)(=O)N3CCCCC3)cc2)c(=O)[nH]c1=O | -5 | / | 3 | 17 | -2 | / | /
CCCCCNC(=O)C(C1CC1)n1c(=O)c(-c2cc3ccccc3[nH]2)nc2ccccc21 (centres undefined) | / | / | 45* | / | / | 37* | 64*
CCCc1c(-c2ccccc2Br)ncn1Cc1ccccc1OC | / | / | -7 | / | / | / | /
O=S(=O)(NC1CCc2ccccc21)c1ccccc1 (centres undefined) | 0 | / | -4 | 4 | -10 | / | /
C=C1CC(Cn2cc(Br)c(=O)[nH]c2=O)(c2ccc(-c3ccccc3)cc2)OC1=O (centres undefined) | -2 | / | 79* | 6 | 9 | 71* | 8
CS(=O)(=O)c1ccc(C(=O)OCc2nnc(-c3ccccc3)o2)cc1[N+](=O)[O-] | -1 | -6 | 21* | -11 | 20 | 55* | 6
Clc1cc2c(nn1)Nc1ccccc1S2 | 4 | / | 8 | -26 | 11 | / | /
C[C@H](CO)N1C[C@H](C)[C@@H](CN(C)Cc2ccncc2)Oc2c(NC(=O)Cc3ccccc3)cccc2C1=O | 1 | / | 1 | 8 | 2 | / | /
Cc1c(Cc2ccccc2)sc(/N=C/c2ccc3ccccc3c2)c1C(N)=O | 1 | -2 | 13 | -17 | -12 | / | /
